Assay results reported in ChEMBL document CHEMBL3352408, “Karwinaphthopyranones from the fruits of Karwinskia parvifolia and their cytotoxic activities” (J Nat Prod, 2014).
pIC50: −log10 of the molar value.

How the values were obtained:
A549 = test: Cytotoxicity against human A549 cells after 72 hrs by MTT assay; assay type: functional, cell-based; conditions: A549, 72 h
Outline: (§1)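 MTT read-out of cell viability, with etoposide as positive control. Cell origins: A549, human lung carcinoma; HeLa, cervical cancer; ZR-7530, breast cancer; HCT-15, colon cancer; U373, brain cancer; Hep G2, liver cancer. Potency reported as half-maximal growth inhibitory concentration (IC50).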

[1] = Cytotoxicity against human HCT15 cells after 72 hrs by MTT assay; assay type: functional, cell-based; conditions: HCT-15, 72 h; outline: as §1
[2] = Cytotoxicity against human ZR-7530 cells after 72 hrs by MTT assay; assay type: functional, cell-based; conditions: ZR-75-30, 72 h; outline: as §1
[3] = Cytotoxicity against human U373 cells after 72 hrs by MTT assay; assay type: functional, cell-based, U-373MG ATCC; conditions: U373 MG; outline: as §1
HeLa = test: Cytotoxicity against human HeLa cells after 72 hrs by MTT assay; assay type: functional, cell-based; outline: as §1
HepG2 = test: Cytotoxicity against human HepG2 cells after 72 hrs by MTT assay; assay type: functional, cell-based; conditions: HepG2, 72 h; outline: as §1

Structure (SMILES) | pIC50 (A549) | pIC50 [1] | pIC50 [2] | pIC50 [3] | pIC50 (HeLa) | pIC50 (HepG2)
COc1cccc2c1C(=O)C1=C(C[C@H](C)O[C@@H]1C)C2(OC)c1ccc2cc3c(c(O)c2c1O)C(=O)C[C@@](C)(O)C3 (stereo partly specified) | < 5.00 | 5.34 | 5.26 | < 5.00 | < 5.00 | 5.34
COc1cc(OC)c2c(O)c(C(C)=O)c(C)cc2c1 | < 5.00 | < 5.00 | < 5.00 | < 5.00 | < 5.00 | 5.02
C[C@@]1(O)CC(=O)c2c(cc3ccc(-c4c5c(c(O)c6c(O)cccc46)C(=O)C[C@@](C)(O)C5)c(O)c3c2O)C1 | < 5.00 | 5.31 | 5.24 | < 5.00 | 5.31 | < 5.00
Cc1cc(O)c2c(c1)Cc1ccc(C3c4cccc(O)c4C(=O)c4c(O)cc(C)cc43)c(O)c1C2=O (stereo unspecified) | < 5.00 | < 5.00 | 5.02 | < 5.00 | < 5.00 | < 5.00
COc1cc(C)cc2c1C(=O)c1c(O)cccc1C2=O | < 5.00 | < 5.00 | < 5.00 | < 5.00 | < 5.00 | 5.03
COc1cc([C@@H]2c3cc4c(cc3[C@@H](O[C@@H]3O[C@@H]5CO[C@@H](C)O[C@H]5[C@H](O)[C@H]3O)[C@H]3COC(=O)[C@H]23)OCO4)cc(OC)c1O [ETOPOSIDE] | 5.03 | 5.34 | 5.60 | 5.07 | 5.47 | 5.44
